The values below come from ChEMBL document CHEMBL1125438, “Synthesis and anti-HIV activity of 4'-azido- and 4'-methoxynucleosides” (J Med Chem, 1992).

“And” between values parts separate entries of the source, which are not always exact repeats. Equal values may be shown once.

Test [1] is described as follows: In vitro Cytotoxic concentration in mock-infected A3.01 cells - 100% toxicity. Format: functional, Homo sapiens. In a few lines: (§1)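 Toxicity was read on mock-infected A3.01, H9 or PBL cells handled alongside the infected ones (3 h mock infection, wash). Compounds were 3-fold serially diluted (AZT 5-fold). Incubation lasted 7 days, with medium and compound changed on day 4. Cytotoxicity was graded by eye from cell morphology and death. […] Single determination.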

Test [2] can be described thus: In vitro Cytotoxic concentration in mock-infected A3.01 cells. Format: functional, Homo sapiens. Summed up:
as §1

Test [3] is described as follows: Selectivity index is defined as CC25(A3.01 cells) / IC50(A3.01 cells). It counts as functional. Summed up: (§2)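 Selectivity index = CC25/IC50 within each line (A3.01, H9 or PBL). CC25 came from visual grading of mock-infected cells after 7 days. IC50 came from reverse transcriptase activity in infected-cell supernatants after 7 days, with medium and compound changed on day 4.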

The nature of test [4]: Selectivity index is defined as CC25(PBLcells) / […]. It counts as functional. In a few lines:
as §2

In test [5] the test system is MT2. The test is described as follows: In vitro Cytotoxic concentration which reduced HIV-1 LAV infected MT-2 cells by 25 percent. It counts as functional, Homo sapiens. Summed up:
(§3)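 MT-2 cells were mock-infected for 3 h at 37 °C in 5% CO2, then washed. Compound was added as serial dilutions (3-fold; AZT 5-fold) and incubated 4 days. Cytotoxicity was counted by trypan blue dye exclusion on a hemocytometer. […] Single determination.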

For test [6], the system named is H9. Nature of the test: In vitro Cytotoxic concentration which reduced HIV-1 LAV infected H9 cells by 25 percent. Format: functional, Homo sapiens. Summed up:
as §1

The subject of test [7] is H9. Nature of the test: In vitro Cytotoxic concentration which destroyed HIV-1 LAV infected H9 cells completely. It counts as functional, Homo sapiens. In a few lines:
as §1

Test [8] deals with MT2. The test is described as follows: In vitro Cytotoxic concentration which reduced G 910-6p2 (post-AZT) infected MT-2 cells by 50 percent. It counts as functional, cell-based. The note with it: Homo sapiens. Summed up: (§4)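 MT-2 cells were infected for 3 h at 37 °C in 5% CO2 with HIV-1 LAV or with clinical isolates G762-3, H112-2 (pre-AZT) or G691-2, G910-6p2 (post-AZT), then washed. Serial compound dilutions (3-fold; AZT 5-fold) followed, with 4-day incubation. Virus was measured as p24 core antigen by kit. IC50 = 50% reduction versus control cultures. Single determination.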

The nature of test [9]: Selectivity index is defined as CC25(H9 cells) / […]. Format: functional. Summed up:
as §2

The subject of test [10] is MT2. Nature of the test: In vitro Cytotoxic concentration which reduced HIV-1 LAV infected MT-2 cells by 50 percent. Format: functional, cell-based. Particulars: Homo sapiens. In a few lines:
as §4

The subject of test [11] is MT2. Nature of the test: (§5) In vitro Cytotoxic concentration which destroyed HIV-1 LAV infected peripheral blood lymphocytes (PBL) completely. Format: functional, Homo sapiens. Summed up: as §1
Test [12] deals with MT2. Nature of the test: In vitro Cytotoxic concentration which reduced G 762-3(pre-AZT) infected MT-2 cells by 50 percent. Particulars: Homo sapiens. Format: functional, cell-based. In a few lines:
as §4

A short description of test [13]: In vitro Cytotoxic concentration which reduced HIV-1 LAV infected peripheral blood lymphocytes (PBL) by 25 percent. Format: functional. In a few lines: as §1
Test [14] concerns MT2. The test is described as follows: In vitro Cytotoxic concentration which reduced H 112-2(pre-AZT) infected MT-2 cells by 50 percent. It counts as functional, cell-based. Particulars: Homo sapiens. In a few lines: as §4
A short description of test [15]: In vitro Cytotoxic concentration which reduced HIV-1 LAV infected peripheral blood lymphocytes by 50 percent. It counts as functional. Summed up: (§6)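 Cells (A3.01, H9 or PBL) infected with HIV-1 LAV for 3 h at 37 °C in 5% CO2, then washed free of unadsorbed virus. Test compounds were serially diluted 3-fold and AZT 5-fold. Cultures ran 7 days, with medium and compound renewed on day 4. Reverse transcriptase activity in supernatants gave virus levels. IC50 = concentration cutting virus by 50% versus control cultures. Single determination.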

The subject of test [16] is MT2. The test is described as follows: In vitro Cytotoxic concentration which destroyed HIV-1 LAV infected MT-2 cells completely. It counts as functional, Homo sapiens. Summed up:
as §3

The test system of test [17] is H9. Nature of the test: In vitro Cytotoxic concentration which reduced HIV-1 LAV infected H9 cells by 50 percent. It counts as functional, cell-based. Particulars: Homo sapiens. Summed up: as §6
The nature of test [18]: Selectivity index is defined as CC25(MT2 cells) / […]. It counts as functional. Summed up:
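Selectivity index = CC25/IC50 in MT-2 cells. CC25 came from trypan blue exclusion on mock-infected cells after 4 days. IC50 came from the 50% reduction in p24 antigen in HIV-1 LAV-infected cultures after 4 days.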

The subject of test [19] is MT2. The test is described as follows: In vitro Cytotoxic concentration which reduced G 691-2(post-AZT) infected MT-2 cells by 50 percent. Format: functional, cell-based. The note with it: Homo sapiens. Summed up: as §4
The nature of test [20]: as §5. Format: functional. Summed up: as §1
The nature of test [21]: In vitro cytotoxic concentration for mock-infected cells at which complete destruction of cells was observed. Format: functional. In a few lines:
as §1

A short description of test [22]: In vitro cytotoxic concentration for mock-infected CD4+ T cells at which 25% cells were destroyed. It counts as functional, T-cell. In a few lines: as §1
Test [23] in a line: Selectivity index is defined as CC25(A3.01 cells) / IC50(A3.01 cells); selectivity Index = CC25/IC50. It counts as functional. In a few lines: as §2

In test [1], `[N-]=[N+]=N[C@]1(CO)O[C@@H](n2ccc(=O)[nH]c2=O)[C@H](O)[C@@H]1O` returned a CC100 of more than 200 µM. The same molecule yielded a CC25 in test [2] of more than 200 µM. Moreover, the Selectivity index in test [3] is reported as more than 2.74.
As for `CO[C@H]1C[C@H](n2cc(C)c(=O)[nH]c2=O)O[C@@]1(CO)N=[N+]=[N-]`, the CC100 in test [1] was more than 200 µM. In test [2], the CC25 is more than 200 µM. The molecule also displayed a Selectivity index in [3] of more than 9.8.
Take `Cc1cn([C@H]2C[C@H](O)[C@](CO)(N=[N+]=[N-])O2)c(=O)[nH]c1=O`: the Selectivity index was determined as 125 in test [4], 625 in test [9], 800 in test [3] and 140 in [18]. Also, the figures for the CC25 in test [5], in [6] and in test [13] were 56 µM, 25 µM and 2.5 µM, respectively. In addition, the CC100 was 200 µM and >200 µM in test [1]; 667 µM in [7]; more than 200 µM in [11]; more than 500 µM in [16]. The IC50 in [8] was found to be 0.52 µM; in test [10], 400 nM; in test [12], 430 nM; in test [14], 400 nM; in test [15], 20 nM; in [17] it was 400 nM. This molecule showed an IC50 in test [19] of 0.34 µM.
The molecule `[N-]=[N+]=N[C@]1(CO)O[C@@H](n2cnc3c(N)ncnc32)C[C@@H]1O` yielded a CC100 in [1] of more than 50 µM. This molecule also showed a CC25 in test [2] of 50 µM. The Selectivity index in test [3] is listed as 385.
On the same counts, the results for `COC1(CO)OC(n2cc(C)c(=O)[nH]c2=O)CC1F` (configuration not stated) are more than 400 µM, 400 µM and 125.
The like results for `[N-]=[N+]=N[C@]1(CO)O[C@@H](n2ccc(=O)[nH]c2=O)C[C@@H]1O` were, in that order, more than 200 µM, 200 µM and 250.
In [1], `[N-]=[N+]=N[C@]1(CO)O[C@@H](n2ccc(N)nc2=O)C[C@@H]1O` registered a CC100 of 1.9 µM. In test [2], this molecule registered a CC25 of 0.21 µM. Further, in test [3], the Selectivity index was determined as 53.
Take `[N-]=[N+]=N[C@]1(CO)O[C@@H](n2ccc(N)nc2=O)[C@H](O)[C@@H]1O` [4'-AZIDOCYTIDINE]: the CC100 in test [1] was found to be 74.1 µM. Besides, in test [2], the CC25 is 8.2 µM.
With `CO[C@]1(CO)O[C@@H](n2cnc3c(N)ncnc32)C[C@@H]1O`, the CC100 in test [1] was more than 1000 µM. The CC25 in test [2] was 1000 µM. This molecule also gave a Selectivity index in [3] of 64.5.
As to `Cc1cn(C2C=CC(CO)(N=[N+]=[N-])O2)c(=O)[nH]c1=O` (configuration not stated), the CC100 in test [1] worked out at 7.4 µM. This molecule also came in with a CC25 in test [2] of 2.5 µM.
In test [1], `[N-]=[N+]=N[C@]1(CO)O[C@@H](N2C=NC3C(=O)N=C(N)N=C32)C[C@@H]1O` (some centres not stated) returned a CC100 of 1.9 µM. In [2], the CC25 amounted to 0.21 µM. Moreover, the Selectivity index in [3] was found to be 70.
As for `Cc1cn([C@H]2C[C@H](N=[N+]=[N-])[C@@H](CO)O2)c(=O)[nH]c1=O` [ZIDOVUDINE], the CC25 in test [5] came to 56 µM; in [6], 44 µM; in test [2], 825 µM; in test [13] it was 4 µM. For the same molecule, the CC100 in test [1] is 3300 µM; in test [20] it was more than 500 µM; in test [7], 1200 µM; in [16] it was more than 500 µM. The concentration for half-maximal inhibition (IC50) in test [8] came to 31 µM; in test [10], 160 nM; in test [12] it was 220 nM; in [14], 200 nM; in test [15], 80 nM; in test [17], 30 nM. In [19], this molecule displayed a half-maximal inhibitory concentration (IC50) of 10 µM.
Molecule `Cc1cn([C@H]2CC[C@@](CO)(N=[N+]=[N-])O2)c(=O)[nH]c1=O` returned a CC100 in [1] of 33.3 µM. For the same molecule, in test [2], the CC25 amounted to 11.1 µM.
In test [1], `[N-]=[N+]=N[C@]1(CO)O[C@@H](N2C=NC3C(=O)N=CN=C32)C[C@@H]1O` (some centres not stated) gave a CC100 of 200 µM. In [2], the CC25 was less than 22 µM. For the same molecule, the Selectivity index in [3] is listed as less than 34.
`CO[C@]1(CO)O[C@@H](n2cc(C)c(=O)[nH]c2=O)C[C@@H]1O` registered a CC100 in test [1] of more than 200 µM. Moreover, the CC25 in [2] was more than 200 µM. This molecule returned a Selectivity index in test [3] of more than 23.6.
In test [1], `[N-]=[N+]=N[C@]1(CO)O[C@@H](n2cc(Cl)c(=O)[nH]c2=O)C[C@@H]1O` returned a CC100 of more than 1000 µM. The molecule further displayed a CC25 in test [2] of 1000 µM. Also, the Selectivity index in test [3] was found to be 17900.
`CO[C@]1(CO)O[C@@H](n2cnc3c(O)nc(N)nc32)C[C@@H]1O`: the CC100 in test [21] was 67 µM. The molecule further displayed a CC25 in [22] of 22 µM. The Selectivity index in [23] amounted to 220.
In test [1], `Cc1cn([C@H]2CC[C@](CO)(N=[N+]=[N-])O2)c(=O)[nH]c1=O` showed a CC100 of 200 µM. Besides, in [2], the CC25 was determined as 22 µM.
